Data set [1] can be described thus: Cytotoxicity against chinese hamster V79 cells assessed as survival fraction under normoxic condition at 20 uM after 7 days by crystal violet staining relative to control. The class given is cell-based, Cricetulus griseus. The settings on record: read-out: Activity. In outline: (§1)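 V79 suspension cultures were set at 2 × 10^4 cells/mL in EMEM with 10% FBS and 10 mM HEPES, under aerobic or hypoxic gassing. Compound at 20 µM was added 30 min after gassing began, in duplicate flasks, with a DMSO negative control. After 2 h the cells were replated (10^2–10^3 cells) for 7 days at 37 °C. Colonies of >64 cells were counted after crystal violet staining. SF = PEtreated/PEcontrol × 100; values are means of two experiments.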

The nature of data set [2]: Cytotoxicity against chinese hamster V79 cells assessed as survival fraction under hypoxic condition at 20 uM after 7 days by crystal violet staining relative to control. To be noted: read-out: Activity. The class given is cell-based, Cricetulus griseus. The gist of the method:
as §1

The test system of data set [3] is Calf thymus DNA. The experiment in a line: Binding affinity to calf thymus DNA assessed as ratio of final absorbance area to the absorbance at 100 uM after 24 hrs by UV spectrophotometer analysis relative to control. The class given is nucleic-acid assay. The settings on record: Bos taurus. The gist of the method:
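Calf thymus DNA was stirred 24 h at 4 °C in 10 mM Tris–HCl pH 7.4, then diluted. Compound at 10^-4 M (≤5% solvent) was diluted in water to 2 × 10^-5 M. This was mixed 1:1 by volume with the DNA solution and rotated 24 h. UV spectra were taken at 20 °C. The ratio is the area of a 20 nm band centred on λmax at 24 h over that at 0 h (a24/a0).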

The next data set concerns Caco-2. In words: Cytotoxicity against human Caco-2 cells assessed as induction of DNA fragmentation under oxic condition at 10 uM after 24 hrs using ethidium bromide staining by agarose gel electrophoresis. In kind it is functional, cell-based. In outline:
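Caco-2 cells were seeded at 2 × 10^6 cells/well in 100-mm plates and exposed for 24 h under oxic conditions. Chromosomal DNA was then isolated and run on a 1% agarose gel with ethidium bromide staining to visualise fragmentation. The assay was repeated on four separate occasions.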

The test system of data set [4] is Calf thymus DNA. The experiment in a line: Binding affinity to calf thymus DNA assessed as change in melting temperature by UV spectrophotometer analysis. The class given is nucleic-acid assay. To be noted: Bos taurus. In outline:
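Calf thymus DNA in 10 mM Tris–HCl pH 7.4 was mixed with compound at a 1:1 DNA:BPDO ratio. Thermal denaturation was followed as the change in absorbance at 260 nm with temperature, in a 1-cm cell.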

Calls of active or inactive are those of the source. The calls are words filed in the database; no cut-off is given here.

Turning to `[O-][n+]1c2ccccc2[n+]([O-])c2c3ccccc3ccc21`, the viability at 168 h, 20 µM worked out at 40% in data set [1] and 45% in data set [2]. Besides, in the data set on Calf thymus DNA [3], the Ratio was 1.
For `CCOc1ccc(-c2nc3cc(-c4nc5cc(N6CCN(C)CC6)ccc5[nH]4)ccc3[nH]2)cc1`, in the data set with Calf thymus DNA [3], the Ratio was 0.57.
Take `CN[C@@H]1C[C@H]2O[C@@](C)([C@@H]1OC)n1c3ccccc3c3c4c(c5c6ccccc6n2c5c31)C(=O)NC4`: the outcome with Caco-2 was Active.
With `Nc1ccc2cc3ccc(N)cc3nc2c1`, in the data set on Calf thymus DNA [4], the ΔTm (in general, the change in melting temperature against a reference sample) is 12 °C.
On to `CC[n+]1c(-c2ccccc2)c2cc(N)ccc2c2ccc(N)cc21`, for which the Ratio in the data set on Calf thymus DNA [3] turned out to be 0.5.
As for `[O-][n+]1c2ccccc2[n+]([O-])c2c3ccccc3c(O)cc21`, the values for the viability at 168 h, 20 µM in data set [1] and in data set [2] were 100% and 93%, respectively. The Ratio in the data set with Calf thymus DNA [3] amounted to 0.
Take `O=C1c2c(O)ccc(O)c2C(=O)c2c(NCCNCCO)ccc(NCCNCCO)c21`: the Ratio in the data set on Calf thymus DNA [3] was 0.
On the same count and under the same terms, the value for `COc1cc(NS(C)(=O)=O)ccc1Nc1c2ccccc2nc2ccccc12` was 0.3.
For the compound `COc1ccc2c(c1)[n+]([O-])c1c3ccccc3ccc1[n+]2[O-]`, the results for the viability at 168 h, 20 µM in data set [1] and in data set [2] were 88% and 44%, respectively. The Ratio with Calf thymus DNA [3] was found to be 1.

The values above are taken from ChEMBL document CHEMBL1165945, “Study of benzo[a]phenazine 7,12-dioxide as selective hypoxic cytotoxin-scaffold. Identification of aerobic-antitumoral activity through DNA fragmentation” (Bioorg Med Chem, 2010).
